Measurements from ChEMBL document CHEMBL1255290, “Characterization of a novel human immunodeficiency virus type 1 protease inhibitor, A-790742” (Antimicrob Agents Chemother, 2008).
pEC50: −log10 of the molar value.

Experiments:
[1] = system: Human immunodeficiency virus 1; assay: (§1) Antiviral activity against HIV1 pNL4-3 infected in human MT4 cells derived from 21 viral passages with 2000 nM A-790742 harboring protease L23I, L33F, K45I, A71A/V, V77I, V82L, I84V mutation assessed as reduction in viral cytopathogenicity treated 1 hr post infection measured 5 days post infection by MTT assay relative to wild type HIV1 pNL4-3; format: functional
Method in brief: (§2)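 Selection: MT-4 cells infected with parental pNL4-3 or RF (MOI 0.003, 2 h), then passaged under rising selecting drug whenever supernatant p24 (ELISA) exceeded 10 ng/ml. Passage viruses titred by TCID50 (Spearman-Karber). Assay: 10^6 MT-4 cells infected at MOI 0.003 for 1 h, washed, and seeded at 10^4 cells/well with eight serial dilutions, triplicate, 0.5% DMSO final. Day-5 MTT read-out; EC50 fold-change versus parental wild type.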

[2] = system: Human immunodeficiency virus 1; assay: Antiviral activity against HIV1 isolate 12 infected in human MT4 cells obtained from protease inhibitor-resistant patient harboring protease L10I, I13V, K20I, E35D, M36I, M46I, I50V, I54V, R57K, I62V, L63P, A71V, V82A, L89V, L90M, Q92K mutation derived from viral passages with Lopinavir assessed as reduction in viral cytopathogenicity treated 1 hr post infection measured 5 days post infection by …; format: functional
[3] = system: Human immunodeficiency virus 1; assay: as §1, with “13” for “21”, “400” for “2000”, “protease” for “protease L23I, L33F, K45I, A71A/V, V77I,”; format: functional; method in brief: as §2
[4] = system: Human immunodeficiency virus 1; assay: Antiviral activity against HIV1 isolate 2 infected in human MT4 cells obtained from protease inhibitor-resistant patient harboring protease L10I, I15V, G16E, K20R, E35D, M36I, R41K, I54A, R57K, Q61D, A71V, I72R, V82A, L89I, L90M, Q92K mutation derived from viral passages with Lopinavir assessed as reduction in viral cytopathogenicity treated 1 hr post infection measured 5 days post infection by …; format: functional
[5] = system: Human immunodeficiency virus 1; assay: Antiviral activity against HIV1 isolate 7 infected in human MT4 cells obtained from protease inhibitor-resistant patient harboring protease L10I, M46M/L, G48V, I54V, L63P, A71V, I72M, V77I, V82A, L90M, I93L mutation derived from viral passages with Lopinavir assessed as reduction in viral cytopathogenicity treated 1 hr post infection measured 5 days post infection by MTT assay relative to wild …; format: functional
[6] = system: Human immunodeficiency virus 1; assay: Antiviral activity against HIV1 clone3 infected in HEK293 cells harboring A-790742-selected protease L33F, K45I, V82L, and I84V mutation assessed as reduction in viral replication by luciferase reporter gene assay relative to wild type HIV1 pNL4-3; format: functional
Method in brief: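 Single-cycle assay: HEK-293 cells were cotransfected with luciferase-reporter HIV-1 protease clones plus a VSV-G expression vector. After 4 h, cells were replated at 2 × 10⁴/well over serial inhibitor dilutions in triplicate. Pseudovirus collected at 48 h infected fresh HEK-293 (10⁴/well). Luciferase read 48 h later gave % inhibition versus untreated and EC50. Fold change against WT pNL4-3-Luc (clones 1-4) or RF-Luc (clone 5) is the mean of three experiments.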

[7] = system: Human immunodeficiency virus 1; assay: Antiviral activity against HIV1 isolate 6 infected in human MT4 cells obtained from protease inhibitor-resistant patient harboring protease L10I, L24I, M46I, I54V, K55R, Q58E, L63P, I64V, A71V, V82A, T91A mutation derived from viral passages with Lopinavir assessed as reduction in viral cytopathogenicity treated 1 hr post infection measured 5 days post infection by MTT assay relative to wild type …; format: functional
[8] = system: Human immunodeficiency virus 1; assay: as §1, with “6” for “21”, “16” for “2000”, “protease” for “protease L23I, L33F, K45I, A71A/V, V77I, V82L,”; format: functional; method in brief: as §2
[9] = system: Human immunodeficiency virus 1; assay: Antiviral activity against wild-type HIV1 pNL4-3 infected in human MT4 cells assessed as reduction in viral cytopathogenicity treated 1 hr post infection measured 5 days post infection in presence of 50% human serum by MTT assay; format: functional, organism-based; conditions: Human immunodeficiency virus 1, pNL4-3, MT4
[10] = system: Human immunodeficiency virus 1; assay: (§3) Antiviral activity against HIV1 RF infected in human MT4 cells derived from 8 viral passages with 52 nM A-790742 harboring protease V75I mutation assessed as reduction in viral cytopathogenicity treated 1 hr post infection measured 5 days post infection by MTT assay relative to wild type HIV1 RF; format: functional; method in brief: as §2
[11] = system: Human immunodeficiency virus 1; assay: as §1, with “15” for “21”, “560” for “2000”, “L33L/F,” for “L23I, L33F,”, “K45I,” for “K45I, A71A/V, V77I,”; format: functional; method in brief: as §2
[12] = system: Human immunodeficiency virus 1; assay: Antiviral activity against HIV1 isolate 8 infected in human MT4 cells obtained from protease inhibitor-resistant patient harboring protease L10I, I13V, L33F, E34Q, R41K, M46I, I54V, K55R, R57K, Q58E, I62V, L63P, A71V, I72I/T, G73S, V82A, I84V, L90M mutation derived from viral passages with Lopinavir assessed as reduction in viral cytopathogenicity treated 1 hr post infection measured 5 days post …; format: functional
[13] = system: Human immunodeficiency virus 1; assay: as §3, with “pNL4-3” for “RF”, “10” for “8”, “140” for “52”, “V82V/L and I84V” for “V75I”; format: functional; method in brief: as §2

COC(=O)N[C@H](C(=O)N[C@H](Cc1ccc(-c2ccccn2)cc1)C[C@H](O)[C@H](Cc1ccccc1)NC(=O)[C@@H](N1CCN(Cc2cccc(C(C)(C)O)n2)C1=O)C(C)(C)C)C(C)(C)C
Ratio EC50 [1]: 666.7 | Ratio EC50 [2]: 1 | Ratio EC50 [3]: 133.3 | Ratio EC50 [4]: 12 | Ratio EC50 [5]: 2 | Ratio EC50 [6]: 23 | Ratio EC50 [7]: 1 | Ratio EC50 [8]: 5.3 | pEC50 [9]: 7.70 | Ratio EC50 [10]: 10.4 | Ratio EC50 [11]: 186.7 | Ratio EC50 [12]: 4 | Ratio EC50 [13]: 46.7
